A short description of test [1]: reduced viability of SK-BR-3 breast cancer cells – cell-based, 24 h, human, pilot screen (AID 572).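 Note: compound exposure lasted between 18 and 24 h rather than exactly 24 h; 100% = carrier-treated control wells.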 The note with it: SK-BR-3 viability, CellTiter-Glo luminescence, at 10 µM, stronger effect = lower value. On the technique in general: ATP-based viability assays read luminescence as a measure of living cells.
Test [2] is described as follows: HUVEC growth inhibition – cell-based, human, primary screen (AID 575;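 active = viability at or below 30% in both replicate assays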;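 note: 100% = median of untreated cell wells with 0.1% DMSO on each plate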). The following applies: HUVEC proliferation, CellTiter-Glo luminescence, 72 h; at 10 µM; stronger effect = lower value. Summed up:
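system = HUVEC primary cells | amount = 1250 cells/well | buffer or medium = supplemented EBM, 2% fetal bovine serum | dosing = single-point 10 µM, DMSO 0.1% final | times = 72 h compound incubation | detection = CTG luminescence | read-out = % viability relative to median vehicle-well signal on each plate | control set = vehicle and MePR control wells | format = collagen-coated 384-well format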

A short description of test [3]: H69AR cell proliferation blockers – human, duplicate replicates, primary screen (AID 580;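 active = viability at or under a set limit in both replicates, limit being median viability minus 3 SD, cut at about 48% in these data, passing the limit was not always enough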;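 note: 100% = mean luminescence of untreated wells and 0% = no signal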). The note with it: H69AR lung tumor cells viability, ATP luminescence, 72 h; at 10 µM; stronger effect = lower value.
A short description of test [4]: MRP1 drug-resistance reversers in H69AR cells – cell-based, doxorubicin co-treatment, pilot screen (AID 601;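 active = viability loss from added drug above about 55%, and viability with drug at most 40%, in both replicates, limit read from the data, passing the limit was not always enough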). The note with it: CellTiter-Glo, 72 h, at 10 µM; for differential viability (reversal): stronger effect = higher value.
A short description of test [5]: yeast transport mutant growth inhibition pilot in 384-well plates, post-Golgi transport modulator project (AID 636; in the data active = inhibition above about 31%). The following applies: absorbance 615 nm, about 18 h, stronger effect = higher value.
Test [6] can be described thus: growth suppression of yeast trafficking mutant, preliminary HTS, modulators of trafficking downstream of Golgi apparatus project, 1536-format plate, OD 615 nm (AID 637; in the data active = inhibition above about 30%). The note with it: yeast transport mutant growth, absorbance 615 nm, 18 h; stronger effect = higher value.
Where [7] appears, read: H69AR cells + 2 uM doxorubicin, measured here: viability with 2 uM doxorubicin, stronger effect = lower value.
Where [8] appears, read: H69AR cells, compound alone cytotoxicity.

The source made the active and inactive calls.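 Rule for the calls, unless noted: active = viability at or below 10% of carrier control in both of two separate runs; inconclusive = viability at or below 10% in only one of the two runs; inactive = the rest.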

For `CCc1nnc(NC(=O)CSc2nc(-c3ccc(OC)cc3)ns2)s1`, the viability in test [1] is 110% (inactive); in test [2], 101% (inactive); in test [3], 93.1% (inactive); in test [4] (setting [7]), 93.7%; in test [4] (setting [8]), 93.1%. The differential viability (reversal) in test [4] (H69AR cells + 2 uM doxorubicin) was -0.64% (inactive). Also, the inhibition in test [5] is -5.07% (inactive); in test [6], 0.91% (inactive).
Regarding `COc1ccc(C2C(C(=O)c3sc(C)nc3C)=C(O)C(=O)N2CCN(C)C)cc1` (centres undefined), the viability in test [1] was 106% (inactive); in test [2] it was 106% (inactive); in test [3] it was 93.1% (inactive); in test [4] (setting [7]) it was 80.7%; in test [4] (setting [8]), 93.1%. In test [4] (H69AR cells + 2 uM doxorubicin), the differential viability (reversal) was 12.4% (inactive). Also, the inhibition in test [5] was -8% (inactive); in test [6], 4.36% (inactive).
For `CC1(C)S[C@@H]2[C@H](NC(=O)[C@H](N)c3ccccc3)C(=O)N2[C@H]1C(=O)O`, the viability was 103% (inactive) in test [1]; 93.8% (inactive) in test [2]; 107% (inactive) in test [3]; 91.4% in test [4] (setting [7]); 107% in test [4] (setting [8]). In addition, the differential viability (reversal) in test [4] (H69AR cells + 2 uM doxorubicin) is 15.6% (inactive). The inhibition in test [5] was -5.32% (inactive); in test [6] it was 3.33% (inactive).
Take `Cn1c(=O)[nH]c(=O)c2c1nc(N1CCOCC1)n2CC(O)COc1ccc2ccccc2c1` (centres undefined): the viability in test [1] is 70% (inactive); in test [2], 88.7% (inactive); in test [3], 88.3% (inactive); in test [4] (setting [7]) it was 89.9%; in test [4] (setting [8]) it was 88.3%. Besides, the differential viability (reversal) in test [4] (H69AR cells + 2 uM doxorubicin) is -1.6% (inactive). For the same compound, the inhibition in test [5] is -6.58% (inactive); in test [6], -1.82% (inactive).
For `Cc1cc(S(=O)(=O)N(Cc2ccccc2)Cc2ccc(N(C)C)cc2)ccc1-n1cnnn1`, the viability in test [1] was 81% (inactive); in test [2] it was 84.3% (inactive); in test [3], 84% (inactive); in test [4] (setting [7]), 87.6%; in test [4] (setting [8]), 84%. The differential viability (reversal) in test [4] (H69AR cells + 2 uM doxorubicin) was -3.54% (inactive). Also, the inhibition in test [5] was -8.24% (inactive); in test [6] it was -2.36% (inactive).
`Cc1cccc(NC(=O)c2ccc3ccccc3n2)n1`: the viability in test [1] is 91% (inactive); in test [2] it was 86.6% (inactive); in test [3], 76.3% (inactive); in test [4] (setting [7]) it was 94.3%; in test [4] (setting [8]), 76.3%. Also, the differential viability (reversal) in test [4] (H69AR cells + 2 uM doxorubicin) is -18.1% (inactive). Besides, the figures for the inhibition in test [5] and in test [6] were -0.13% (inactive) and -1.83% (inactive), respectively.
Turning to `c1ccc(OCCCn2nnc(-c3ccncc3)n2)cc1`, the viability in test [1] was 109% (inactive); in test [2] it was 108% (inactive); in test [3], 95.8% (inactive); in test [4] (setting [7]) it was 96.8%; in test [4] (setting [8]) it was 95.8%. In addition, the differential viability (reversal) in test [4] (H69AR cells + 2 uM doxorubicin) is -1.02% (inactive). For the same compound, the inhibition was -5.21% (inactive) in test [5] and 4.73% (inactive) in test [6].
For the compound `Cc1c(OCC(F)(F)F)ccnc1CS(=O)c1nc2ccccc2[nH]1` (centres undefined), the viability is 99% (inactive) in test [1]; 100% (inactive) in test [2]; 93.8% (inactive) in test [3]; 89.5% in test [4] (setting [7]); 93.8% in test [4] (setting [8]). The differential viability (reversal) in test [4] (H69AR cells + 2 uM doxorubicin) is 4.31% (inactive). In addition, the figures for the inhibition in test [5] and in test [6] were -1.69% (inactive) and 4.33% (inactive), respectively.
As to `Cc1cc(O)c(NC(=O)c2ccc(Br)o2)cc1C`, the viability is 98% (inactive) in test [1]; 71% (inactive) in test [2]; 73.2% (inactive) in test [3]; 88.2% in test [4] (setting [7]); 73.2% in test [4] (setting [8]). Moreover, the differential viability (reversal) in test [4] (H69AR cells + 2 uM doxorubicin) was -15% (inactive). The inhibition is -6.08% (inactive) in test [5] and 1.5% (inactive) in test [6].
With `Cc1ccc(C)c(NS(=O)(=O)c2ccc(NC(=O)c3ccco3)cc2)c1`, the viability in test [1] was 72% (inactive); in test [2], 78.5% (inactive); in test [3], 90.5% (inactive); in test [4] (setting [7]), 96.1%; in test [4] (setting [8]), 90.5%. Moreover, the differential viability (reversal) in test [4] (H69AR cells + 2 uM doxorubicin) was -5.62% (inactive). The inhibition in test [5] was -8.92% (inactive); in test [6] it was -6.91% (inactive).
As to `O=C1NC(=O)C(c2ccccc2)(c2ccccc2)N1`, the viability was 111% (inactive) in test [1]; 75.6% (inactive) in test [2]; 98% (inactive) in test [3]; 90.7% in test [4] (setting [7]); 98% in test [4] (setting [8]). Besides, the differential viability (reversal) in test [4] (H69AR cells + 2 uM doxorubicin) was 7.3% (inactive). The inhibition in test [5] was 2.86% (inactive); in test [6], -1% (inactive).
As to `CC(C)N(Cc1nc(-c2ccc(Cl)cc2)no1)C(=O)CN(C)S(=O)(=O)c1ccc(Cl)cc1`, the viability in test [1] is 95% (inactive); in test [2], 66.3% (inactive); in test [3], 78.7% (inactive); in test [4] (setting [7]), 86.1%; in test [4] (setting [8]), 78.7%. Moreover, in test [4] (H69AR cells + 2 uM doxorubicin), the differential viability (reversal) was -7.31% (inactive). For the same compound, the inhibition in test [5] is -0.68% (inactive); in test [6] it was 1.29% (inactive).
In the case of `Cc1cc(C(=O)Nc2c(F)cc(F)cc2Br)no1`, the viability in test [1] is 99% (inactive); in test [2], 91.9% (inactive); in test [3], 98.2% (inactive); in test [4] (setting [7]) it was 98.4%; in test [4] (setting [8]) it was 98.2%. Also, in test [4] (H69AR cells + 2 uM doxorubicin), the differential viability (reversal) was -0.16% (inactive). The inhibition in test [5] was -6.16% (inactive); in test [6] it was 4.03% (inactive).
Regarding `CCN(C(=O)c1c(OC)cccc1OC)c1nnc(-c2cccnc2)s1`, the viability is 95% (inactive) in test [1]; 87.7% (inactive) in test [2]; 92.7% (inactive) in test [3]; 90.8% in test [4] (setting [7]); 92.7% in test [4] (setting [8]). Further, the differential viability (reversal) in test [4] (H69AR cells + 2 uM doxorubicin) was 1.89% (inactive). Also, the inhibition in test [5] is -5.81% (inactive); in test [6] it was -7.82% (inactive).
For `N[C@@H](Cc1ccc(O)c(I)c1)C(=O)O`, the viability in test [1] was 87% (inactive); in test [2], 87.5% (inactive); in test [3] it was 105% (inactive); in test [4] (setting [7]), 89.3%; in test [4] (setting [8]) it was 105%. Besides, the differential viability (reversal) in test [4] (H69AR cells + 2 uM doxorubicin) is 15.7% (inactive). The values for the inhibition in test [5] and in test [6] were -4.81% (inactive) and -1.33% (inactive), respectively.
Take `CCOC(=O)c1c(C(F)(F)C(F)(F)C(F)(F)C(F)(F)F)n[nH]c1C`: the viability is 63% (inactive) in test [1]; 79.5% (inactive) in test [2]; 76.8% (inactive) in test [3]; 51.7% in test [4] (setting [7]); 76.8% in test [4] (setting [8]). Moreover, in test [4] (H69AR cells + 2 uM doxorubicin), the differential viability (reversal) is 25.1% (inactive). Further, the results for the inhibition in test [5] and in test [6] were -5.75% (inactive) and 4% (inactive), respectively.
Regarding `N#Cc1cnc(SCCc2ccccc2)nc1N`, the viability in test [1] is 78% (inactive); in test [2], 102% (inactive); in test [3] it was 97.8% (inactive); in test [4] (setting [7]), 91.2%; in test [4] (setting [8]) it was 97.8%. In addition, the differential viability (reversal) in test [4] (H69AR cells + 2 uM doxorubicin) is 6.68% (inactive). The inhibition in test [5] was -5.14% (inactive); in test [6] it was 0% (inactive).
Regarding `CC(=O)C1=C(NC(=O)c2ccccc2F)C[C@@H]2[C@H]1C2(C)C`, the viability in test [1] is 90% (inactive); in test [2], 99.2% (inactive); in test [3] it was 91.3% (inactive); in test [4] (setting [7]), 89.5%; in test [4] (setting [8]) it was 91.3%. The differential viability (reversal) in test [4] (H69AR cells + 2 uM doxorubicin) is 1.76% (inactive). Moreover, the figures for the inhibition in test [5] and in test [6] were -10.7% (inactive) and -3.55% (inactive), respectively.

What is called viability is a read-out of living cells in per cent, often relative to untreated cells. A word on the inhibition: it is the relative decrease from the control value, in per cent.

For the origin of these results see PubChem BioAssay.
